For assay [1], the target named is T1, Tubulin alpha (Homo sapiens) (UniProt P0DPH7+P68366+Q71U36+P68363+Q9BQE3+Q6PEY2+A6NHL2+Q9NY65). Kind of assay: Inhibition of tubulin alpha in human SH-SY5Y cells assessed as inhibition of tubulin alpha polymerization at 3 times IC50 value after 24 hrs by immunofluorescence. It counts as cell-based. The essentials: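 Cells were fixed in 3.7% paraformaldehyde for 20 min, permeabilized in ice-cold 80% MeOH, and blocked with 0.2% fish gelatine. Staining used anti-α-tubulin (1:1000, 20 min RT), then Alexa 488 anti-mouse with DRAQ5 nuclear stain. Imaging was by confocal microscopy with a 63× oil objective.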

Assay [2] deals with T1, Tubulin alpha (Homo sapiens). Kind of assay: Inhibition of tubulin alpha polymerization in human HeLa cells assessed as increase in soluble tubulin alpha fraction at 3 times IC50 value after 16 hrs by Western blotting in presence of paclitaxel. It counts as cell-based. The method in brief: (§1)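 Cells were grown 16 h with or without drug (3 × IC50), trypsinized, and lysed 10 min at RT in hypotonic buffer (20 mM Tris-HCl pH 6.8, 1 mM MgCl2, 2 mM EGTA, 0.5% NP-40, protease inhibitors) containing 4 μg/mL paclitaxel. Protein-normalized lysate (50 μg) was spun at 13 000 rpm for 15 min. Pellet (polymerized) and supernatant (free) fractions were run on 10% SDS-PAGE and blotted with anti-α-tubulin, read by chemiluminescence.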

Assay [3] shares this target. Kind of assay: Inhibition of tubulin alpha polymerization in human HeLa cells assessed as decreased pelletable tubulin alpha fraction at 3 times IC50 value after 16 hrs by Western blotting in presence of paclitaxel. It counts as cell-based. The method in brief:
as §1

In assay [4] the test system is SH-SY5Y. Kind of assay: Cytotoxicity against human SH-SY5Y cells assessed as cell viability at 1 uM after 48 hrs by MTT assay. Particulars: read-out: Activity. Type of assay: functional. The essentials: (§2)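 SH-SY5Y cells in 50% DMEM/50% F-12 with 10% FBS, 2 mM L-glutamine, penicillin and streptomycin, grown 48 h with or without compound. Cells were washed in Locke's solution (pH 7.6), given MTT (250 μg/mL) for 30 min at 37 °C, solubilized in isopropyl alcohol/HCl, and read at 570 nm. Single-point values are % viable cells at 1 μM. IC50s come from fitted full concentration-response curves; mean ± SD of 12 determinations from 3 experiments.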

Assay [5] concerns SH-SY5Y. Kind of assay: Cytotoxicity against human SH-SY5Y cells assessed as cell viability after 48 hrs by MTT assay. It counts as functional, cell-based. The essentials: as §2
The test system of assay [6] is HeLa. Description: Cytotoxicity against human HeLa cells assessed as cell viability after 48 hrs by MTT assay. It counts as functional, cell-based.
In assay [7] the test system is HeLa. Description: Cell cycle arrest in human HeLa cells assessed as accumulation at G2/M phase at 3 times IC50 value after 16 hrs using propidium iodide staining by FACS analysis. It counts as functional, cell-based. The essentials:
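Cells were treated 16 h with vehicle or 3 × IC50 compound, washed in PBS, fixed in ice-cold 30:70 PBS/EtOH, and stored at −20 °C. They were then treated with RNase (100 μg/mL) for 30 min at RT and stained with propidium iodide (100 μg/mL) in PBS with 5 mM EDTA for 30 min in the dark. DNA content was read by flow cytometry, representative of three experiments.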

Assay [8] in a line: Inhibition of tubulin alpha polymerization. To be noted: concentration not given here.

Activity calls are given as the source filed them. The rule behind the calls is not given here.

In the case of `COc1ccc(/C=C\c2cc(OC)c(OC)c(OC)c2)cc1O` [COMBRETASTATIN A4], in assay [1], the “tubulin polymerization inhibition (qualitative call)” value (“tubulin polymerization inhibition” below) is “Active”. Moreover, the inhibition result in assay [2] and in assay [3] was “Active” throughout. In addition, in the assay with SH-SY5Y [4], the viability at 1 µM worked out at 23%. Moreover, the IC50 in the assay with SH-SY5Y [5] amounted to 2.3 nM; in the assay on HeLa [6], 1.7 nM. The result with HeLa [7] was Active.

As to `COc1cc(-c2cscc2-c2cccc3ncccc23)cc(OC)c1OC`, the viability at 1 µM with SH-SY5Y [4] was 100%.

For the compound `COc1cc(-c2cscc2-c2cc(OC)c(OC)c(OC)c2)cc(OC)c1OC`, the viability at 1 µM in the assay with SH-SY5Y [4] is 91%.

For the compound `COc1cc(-c2cscc2-c2cccc(C(F)(F)F)c2)cc(OC)c1OC`, the viability at 1 µM in the assay on SH-SY5Y [4] came to 91%.

Turning to `COc1ccc(-c2cscc2-c2cc(OC)c(OC)c(OC)c2)cc1OC`, the viability at 1 µM in the assay with SH-SY5Y [4] is 94%.

On to `COc1cc(-c2cscc2-c2ccc(Cl)c(C(F)(F)F)c2)cc(OC)c1OC`, for which the viability at 1 µM in the assay with SH-SY5Y [4] came out at 91%.

Regarding `COc1ccc(-c2cscc2-c2cc(OC)c(OC)c(OC)c2)cc1O`, the “tubulin polymerization inhibition” value in assay [1] was “Active”. In addition, the inhibition result in assay [2] and in assay [3] was “Active” each time. Besides, the viability at 1 µM in the assay with SH-SY5Y [4] was found to be 29%. For the same compound, the IC50 in the assay with SH-SY5Y [5] is 79 nM; in the assay on HeLa [6] it was 200 nM. Besides, in the assay on HeLa [7], the outcome was Active.

Take `COc1ccc(-c2cscc2-c2cc(OC)c(OC)c(OC)c2)c(OC)c1`: the viability at 1 µM in the assay with SH-SY5Y [4] was found to be 90%.

For the compound `COc1cc(-c2cscc2-c2ccc(SC)cc2)cc(OC)c1OC`, the viability at 1 µM with SH-SY5Y [4] amounted to 51%.

In the case of `COc1ccc(-c2cscc2-c2cc(OC)c(OC)c(OC)c2)cc1`, the viability at 1 µM in the assay on SH-SY5Y [4] was 31%. Moreover, the figures for the 50% inhibitory concentration (IC50) in the assay on SH-SY5Y [5] and in the assay with HeLa [6] were 480 nM and 420 nM, respectively.

Consider `COc1cc(-c2cscc2-c2cccc(C#N)c2)cc(OC)c1OC`, for which the viability at 1 µM with SH-SY5Y [4] was 97%.

In the case of `COc1cc(-c2cscc2-c2cccnc2)cc(OC)c1OC`, the viability at 1 µM in the assay with SH-SY5Y [4] was determined as 109%.

For the compound `COc1cc(-c2cscc2-c2cccc([N+](=O)[O-])c2)cc(OC)c1OC`, in the assay with SH-SY5Y [4], the viability at 1 µM came out at 108%.

With `COc1cccc(-c2cscc2-c2cc(OC)c(OC)c(OC)c2)c1F`, the viability at 1 µM with SH-SY5Y [4] was found to be 28%. For the same compound, the IC50 was 330 nM in the assay with SH-SY5Y [5] and 430 nM in the assay on HeLa [6].

Turning to `COc1ccc(-c2cscc2-c2cc(OC)c(OC)c(OC)c2)cc1C`, the viability at 1 µM with SH-SY5Y [4] came out at 80%.

For the compound `COc1ccc(C2=C(c3cc(OC)c(OC)c(OC)c3)CCC2)cc1O`, the “tubulin polymerization inhibition” value in assay [1] is “Active”. Moreover, the inhibition result in assay [2] and in assay [3] was “Active” each time. The viability at 1 µM in the assay on SH-SY5Y [4] came out at 33%. The IC50 with SH-SY5Y [5] is 37 nM; with HeLa [6], 300 nM. Besides, in the assay with HeLa [7], the result was Active.

Regarding `COc1cc(-c2cscc2-c2cccc3ccccc23)cc(OC)c1OC`, the viability at 1 µM in the assay with SH-SY5Y [4] amounted to 83%.

In the case of `COc1cc(-c2cscc2-c2ccc(OC(F)(F)F)cc2)cc(OC)c1OC`, the viability at 1 µM in the assay with SH-SY5Y [4] is 93%.

Turning to `COc1ccc(-c2ccoc2-c2cc(OC)c(OC)c(OC)c2)cc1O`, the “tubulin polymerization inhibition” value in assay [1] is “Active”. In addition, the inhibition result in assay [2] and in assay [3] was “Active” throughout. In addition, in the assay on SH-SY5Y [4], the viability at 1 µM was 23%. In addition, the IC50 with SH-SY5Y [5] was 2.4 nM; in the assay with HeLa [6], 3.1 nM. Moreover, the result with HeLa [7] was Active.

In the case of `COc1ccc(-c2occc2-c2cc(OC)c(OC)c(OC)c2)cc1`, in assay [1], the “tubulin polymerization inhibition” value is “Active”. The viability at 1 µM with SH-SY5Y [4] stood at 24%. In addition, the IC50 with SH-SY5Y [5] is 34 nM; in the assay on HeLa [6], 170 nM.

With `COc1cc(-c2cscc2-c2ccc3c(c2)OCO3)cc(OC)c1OC`, the viability at 1 µM in the assay with SH-SY5Y [4] turned out to be 65%.

Take `COc1cccc(-c2cscc2-c2cc(OC)c(OC)c(OC)c2)c1`: the viability at 1 µM in the assay with SH-SY5Y [4] was 49%.

For the compound `COc1ccc(-c2occc2-c2cc(OC)c(OC)c(OC)c2)cc1O`, the inhibition result in assay [2] and in assay [3] was “Active” throughout. For the same compound, the viability at 1 µM in the assay with SH-SY5Y [4] amounted to 20%. The IC50 in the assay with SH-SY5Y [5] is 9.4 nM; with HeLa [6] it was 20 nM. In addition, the outcome in the assay with HeLa [7] was Active. The inhibition in assay [8] is 50%.

For the compound `COc1ccc(-c2cscc2-c2cc(OC)c(OC)c(OC)c2)cn1`, the viability at 1 µM with SH-SY5Y [4] was found to be 82%.

As to `COc1ccc(-c2ccoc2-c2cc(OC)c(OC)c(OC)c2)cc1`, the viability at 1 µM with SH-SY5Y [4] was 23%. Besides, the IC50 came to 28 nM with SH-SY5Y [5] and 17 nM in the assay with HeLa [6].

Regarding `COc1cc(-c2cscc2-c2ccc3c(c2)OCCO3)cc(OC)c1OC`, the viability at 1 µM in the assay with SH-SY5Y [4] amounted to 27%. Moreover, the IC50 in the assay on SH-SY5Y [5] was 350 nM; in the assay on HeLa [6] it was 420 nM. In the assay with HeLa [7], the outcome was Active.

For the compound `COc1ccc(-c2cscc2-c2cc(OC)c(OC)c(OC)c2)cc1F`, in the assay with SH-SY5Y [4], the viability at 1 µM turned out to be 52%.

For the compound `COc1cc(-c2cscc2-c2cccc(OC)c2OC)cc(OC)c1OC`, in the assay on SH-SY5Y [4], the viability at 1 µM came to 90%.

For `COc1cc(-c2cscc2-c2ccc(C)c(F)c2)cc(OC)c1OC`, the viability at 1 µM in the assay with SH-SY5Y [4] amounted to 30%. Besides, the IC50 with SH-SY5Y [5] came out at 310 nM; in the assay with HeLa [6], 420 nM. The result with HeLa [7] was Active.

Regarding `COc1cc(-c2cscc2-c2ccc(C)c(C)c2)cc(OC)c1OC`, in the assay with SH-SY5Y [4], the viability at 1 µM was 84%.

In the case of `COc1cc(-c2cscc2-c2ccc(O)cc2)cc(OC)c1OC`, the viability at 1 µM with SH-SY5Y [4] was 93%.

As to `COc1cc(-c2cscc2-c2cnc3ccccc3c2)cc(OC)c1OC`, the viability at 1 µM with SH-SY5Y [4] was 45%.

The values above are taken from ChEMBL document CHEMBL1800052, “Regioselective Suzuki coupling of dihaloheteroaromatic compounds as a rapid strategy to synthesize potent rigid combretastatin analogues” (J Med Chem, 2011).
